The test system of one data set is TERT-RPE1. Nature of the data set: (§1) Cytotoxicity against human TERT-RPE1 cells. Particulars: tert-rpe1; call rule not given here. It counts as cell-based.
The test system of data set [1] is LNCaP. As to the kind of experiment: (§2) Cytotoxicity against human LNCaP cells. It counts as cell-based. Conditions: lncap.
For data set [2], the system named is Lu1. Nature of the data set: (§3) Cytotoxicity against human Lu1 cells. It counts as cell-based. Conditions: lu1.
The next data set relates to HUVEC. As to the kind of experiment: (§4) Cytotoxicity against human HUVEC cells. In kind it is cell-based. Particulars: huvec.
Another data set relates to Col2. As to the kind of experiment: (§5) Cytotoxicity against human Col2 cells. In kind it is cell-based. Conditions: col2.
In data set [3] the test system is MCF7. Nature of the data set: (§6) Cytotoxicity against human MCF7 cells. It counts as cell-based. Conditions: mcf7.
Data set [4] can be described thus: as §2. In kind it is cell-based. Particulars: LNCaP cells, read-out: ED50 (the source's name).
Data set [5] in a line: as §3. It counts as cell-based. Conditions: Lu1 cells, read-out: ED50 (the source's name).
The nature of data set [6]: as §4. It counts as cell-based. Particulars: HUVEC cells, read-out: ED50 (the source's name).
Data set [7] can be described thus: as §6. In kind it is cell-based. Conditions: MCF7 cells, read-out: ED50 (the source's name).
Data set [8] can be described thus: as §1. Conditions: TERT-RPE1 cells, read-out: ED50 (the source's name). In kind it is cell-based.
Data set [9] can be described thus: as §5. It counts as cell-based. Particulars: Col2 cells, read-out: ED50 (the source's name).
Data set [10] deals with MCF7. Nature of the data set: Cytotoxicity against human MCF7 cells xenografted in NCr nu/nu athymic mouse at 12.5 mg/kg, ip by hollow fiber assay. In kind it is organism-based. Conditions: in vivo. On the set-up: dose 12.5 mg/kg, route intraperitoneal. In short, it runs like this: (§7)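 Female-unspecified NCr nu/nu athymic mice, five to six weeks old. LNCaP, Lu1 and MCF-7 cells were sealed in semi-porous hollow fibres and implanted at intraperitoneal and subcutaneous sites, each mouse carrying all three lines at both sites. Compound was given i.p. at 6.25, 12.5, 25 or 50 mg/kg, with three mice per dose group.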
Background: Xenograft models place foreign cells or tissue in a host animal.

For data set [11], the system named is LNCaP. As to the kind of experiment: Cytotoxicity against human LNCaP cells xenografted in NCr nu/nu athymic mouse at 6.25 mg/kg, ip by hollow fiber assay. Particulars: in vivo. In kind it is organism-based. On the set-up: dose 6.25 mg/kg, route intraperitoneal. The essentials: as §7
Data set [12] deals with Lu1. As to the kind of experiment: Cytotoxicity against human Lu1 cells xenografted in NCr nu/nu athymic mouse at 6.25 mg/kg, ip by hollow fiber assay. On the set-up: dose 6.25 mg/kg, route intraperitoneal. In kind it is organism-based. Conditions: in vivo. The essentials:
as §7

In data set [13] the test system is LNCaP. Nature of the data set: Cytotoxicity against human LNCaP cells xenografted in NCr nu/nu athymic mouse at 12.5 mg/kg, ip by hollow fiber assay. Conditions: in vivo. On the set-up: dose 12.5 mg/kg, route intraperitoneal. In kind it is organism-based. The essentials:
as §7

Data set [14] concerns Lu1. Nature of the data set: Cytotoxicity against human Lu1 cells xenografted in NCr nu/nu athymic mouse at 25 mg/kg, ip by hollow fiber assay. In kind it is organism-based. On the set-up: dose 25 mg/kg, route intraperitoneal. Conditions: in vivo. In short, it runs like this:
as §7

Data set [15] relates to Lu1. Nature of the data set: Cytotoxicity against human Lu1 cells xenografted in NCr nu/nu athymic mouse at 50 mg/kg, ip by hollow fiber assay. It counts as organism-based. On the set-up: dose 50 mg/kg, route intraperitoneal. Particulars: in vivo. The essentials:
as §7

In data set [16] the test system is LNCaP. As to the kind of experiment: Cytotoxicity against human LNCaP cells xenografted in NCr nu/nu athymic mouse at 25 mg/kg, ip by hollow fiber assay. On the set-up: dose 25 mg/kg, route intraperitoneal. Particulars: in vivo. It counts as organism-based. In short, it runs like this:
as §7

The subject of data set [17] is Lu1. As to the kind of experiment: Cytotoxicity against human Lu1 cells xenografted in NCr nu/nu athymic mouse at 12.5 mg/kg, ip by hollow fiber assay. It counts as organism-based. On the set-up: dose 12.5 mg/kg, route intraperitoneal. Conditions: in vivo. The essentials: as §7
The subject of data set [18] is MCF7. Nature of the data set: Cytotoxicity against human MCF7 cells xenografted in NCr nu/nu athymic mouse at 50 mg/kg, ip by hollow fiber assay. It counts as organism-based. On the set-up: dose 50 mg/kg, route intraperitoneal. Particulars: in vivo. The essentials:
as §7

In data set [19] the test system is MCF7. Nature of the data set: Cytotoxicity against human MCF7 cells xenografted in NCr nu/nu athymic mouse at 25 mg/kg, ip by hollow fiber assay. In kind it is organism-based. On the set-up: dose 25 mg/kg, route intraperitoneal. Conditions: in vivo. In short, it runs like this: as §7
Data set [20] has as its system MCF7. As to the kind of experiment: Cytotoxicity against human MCF7 cells xenografted in NCr nu/nu athymic mouse at 6.25 mg/kg, ip by hollow fiber assay. On the set-up: dose 6.25 mg/kg, route intraperitoneal. Particulars: in vivo. It counts as organism-based. In short, it runs like this:
as §7

In data set [21] the test system is LNCaP. As to the kind of experiment: Cytotoxicity against human LNCaP cells xenografted in NCr nu/nu athymic mouse at 50 mg/kg, ip by hollow fiber assay. Conditions: in vivo. On the set-up: dose 50 mg/kg, route intraperitoneal. In kind it is organism-based. In short, it runs like this: as §7

Each structure is given as a SMILES string. Converted amounts (≈) assume the structure as drawn.

As to `COc1ccc(-c2cc(=O)c3c(O)cc(OC)cc3o2)cc1`, the Activity result in the data set with TERT-RPE1, with LNCaP [1], in the data set on Lu1 [2], with HUVEC, with Col2 and with MCF7 [3] was “Not Active” each time.

In the case of `CC1=CCC[C@@H]2[C@@](C)(/C=C/C3=CC(=O)O[C@H]3O)[C@H](C)CC[C@@]12C`, the CC50 in data set [4] amounted to 2.5 µg/mL (≈ 7.9 µM); in data set [5], 2.6 µg/mL (≈ 8.22 µM); in [6], 1.2 µg/mL (≈ 3.79 µM); in [7] it was 2.7 µg/mL (≈ 8.53 µM).

Consider `COc1ccc(-c2cc(=O)c3c(O)c(OC)c(OC)cc3o2)cc1` [SALVIGENIN], for which the Activity result with TERT-RPE1, in the data set with LNCaP [1], with Lu1 [2], in the data set with HUVEC, with Col2 and with MCF7 [3] was “Not Active” throughout.

Take `CC1=C(C=O)C[C@@H]2[C@@](C)(CCC3=CC(=O)OC3O)[C@H](C)CC[C@@]12C` (some centres not stated): the CC50 in data set [8] was 1.9 µg/mL (≈ 5.72 µM); in [4], 4.5 µg/mL (≈ 13.5 µM); in data set [5], 8.7 µg/mL (≈ 26.2 µM); in [6], 9.8 µg/mL (≈ 29.5 µM); in [9] it was 9 µg/mL (≈ 27.1 µM); in data set [7] it was 3.9 µg/mL (≈ 11.7 µM).

In the case of `COc1cc(O)c2c(=O)cc(-c3ccc(O)cc3)oc2c1` [GENKWANIN], the CC50 in [8] is 3.9 µg/mL (≈ 13.7 µM); in [4], over 20 µg/mL; in data set [5], over 20 µg/mL; in [6], over 20 µg/mL; in [9] it was over 20 µg/mL.

Take `C=C1[C@@H](O)CC[C@@H]2[C@@](C)(C[C@H](O)C3=CC(=O)OC3)[C@H](C)CC[C@@]12C`: the Activity entry in the data set with TERT-RPE1, in the data set on LNCaP [1], in the data set on Lu1 [2], with HUVEC, with Col2 and in the data set with MCF7 [3] was “Not Active” each time.

Turning to `CC1=CCC[C@@H]2[C@@](C)(CCC3=CC(=O)O[C@H]3O)[C@H](C)CC[C@@]12C`, the CC50 in data set [4] was determined as 3.3 µg/mL (≈ 10.4 µM); in data set [5], 3.7 µg/mL (≈ 11.6 µM); in [6] it was 4.1 µg/mL (≈ 12.9 µM); in [7], 3.5 µg/mL (≈ 11 µM).

With `CO[C@@H]1OC(=O)C=C1[C@@H](O)C[C@@]1(C)[C@H](C)CC[C@@]2(C)C(C)=CCC[C@H]12`, the Activity result in the data set with TERT-RPE1, with LNCaP [1], in the data set on Lu1 [2], with HUVEC, with Col2 and in the data set on MCF7 [3] was “Not Active” each time.

On to `CC1(C)C(=O)CC[C@@]2(C)[C@H]1CC[C@@]13C[C@H](CC[C@@H]12)[C@@](O)(CO)C3` [CALLITERPENONE], for which the Activity entry with TERT-RPE1, with LNCaP [1], in the data set on Lu1 [2], with HUVEC, in the data set with Col2 and in the data set with MCF7 [3] was “Not Active” in each case.

In the case of `CC1=CCC[C@@H]2[C@@](C)(C[C@H](O)C3=CC(=O)OC3)[C@H](C)CC[C@@]12C`, the Activity entry with TERT-RPE1, in the data set on LNCaP [1], with Lu1 [2], in the data set with HUVEC, with Col2 and with MCF7 [3] was “Not Active” in each case.

In the case of `C=C1[C@@H](O)CC[C@@H]2[C@@](C)(CCC3=CC(=O)O[C@H]3O)[C@H](C)CC[C@@]12C`, the Activity entry in the data set with TERT-RPE1, in the data set on LNCaP [1], in the data set with Lu1 [2], in the data set on HUVEC, in the data set on Col2 and in the data set on MCF7 [3] was “Not Active” each time.

For the molecule `C[C@@H]1CC[C@]2(C(=O)O)CC[C@]3(C)C(=CC[C@@H]4[C@@]5(C)C[C@@H](O)[C@@H](O)C(C)(C)[C@@H]5CC[C@]43C)[C@@H]2[C@]1(C)O` [EUSCAPHIC ACID], the Activity result in the data set on TERT-RPE1, in the data set on LNCaP [1], with Lu1 [2], with HUVEC, with Col2 and in the data set on MCF7 [3] was “Not Active” throughout.

With `CC1=CCC[C@@H]2[C@@](C)(C[C@H](O)C3=CC(=O)O[C@H]3O)[C@H](C)CC[C@@]12C`, the CC50 turned out to be 1.9 µg/mL (≈ 5.68 µM) in data set [8]; 4.1 µg/mL (≈ 12.3 µM) in [4]; 2.4 µg/mL (≈ 7.18 µM) in data set [5]; 1.8 µg/mL (≈ 5.38 µM) in data set [6]; 2.3 µg/mL (≈ 6.88 µM) in [9]. Besides, the Activity entry in the data set on MCF7 [10], in the data set on LNCaP [11], in the data set with Lu1 [12], with LNCaP [13], with Lu1 [14] and in the data set with Lu1 [15] was “Not Active” each time. The Activity result in the data set on LNCaP [16], in the data set with Lu1 [17], in the data set with MCF7 [18], in the data set on MCF7 [19], with MCF7 [20] and in the data set with LNCaP [21] was “Not Active” in each case.

On to `CC1=CCC[C@@H]2[C@@](C)(C[C@H](O)C3=CCOC3=O)[C@H](C)CC[C@@]12C`, for which the CC50 in [4] is 3.3 µg/mL (≈ 10.4 µM); in data set [5] it was 2.9 µg/mL (≈ 9.11 µM); in data set [7] it was 2.8 µg/mL (≈ 8.79 µM).

The record behind these values is ChEMBL document CHEMBL1142244, “Cytotoxic constituents from the fruiting branches of Callicarpa americana collected in southern Florida” (J Nat Prod, 2007).
